Results reported in ChEMBL document CHEMBL1145801, “Inhibition of Cdc25 phosphatases by indolyldihydroxyquinones” (J Med Chem, 2003).

How the values were obtained:
[1] = target: T1, M-phase inducer phosphatase 3 (Homo sapiens, UniProt P30307); assay: Eight point inhibitory concentration against Cell division cycle 25 degree C was determined
T1 sequence (P30307 whole entry): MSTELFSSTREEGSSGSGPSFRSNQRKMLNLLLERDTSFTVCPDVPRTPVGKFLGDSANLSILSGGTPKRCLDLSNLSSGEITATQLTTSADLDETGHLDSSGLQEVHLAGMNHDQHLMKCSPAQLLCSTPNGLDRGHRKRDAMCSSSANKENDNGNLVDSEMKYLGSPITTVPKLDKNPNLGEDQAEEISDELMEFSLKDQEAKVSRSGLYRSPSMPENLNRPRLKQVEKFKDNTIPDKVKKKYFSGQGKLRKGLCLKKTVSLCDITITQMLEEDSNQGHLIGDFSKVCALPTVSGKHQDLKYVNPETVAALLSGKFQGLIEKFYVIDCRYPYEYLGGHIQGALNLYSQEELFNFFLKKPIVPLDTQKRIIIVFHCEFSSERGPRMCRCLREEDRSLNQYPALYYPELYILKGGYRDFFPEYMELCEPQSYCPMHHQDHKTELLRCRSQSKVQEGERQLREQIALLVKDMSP
Method in brief: (§1)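 Phosphatase activity measured with 3-O-methylfluorescein phosphate at 50 μM (~5 × Km), product formation followed at 477 nm by UV-vis under initial velocity conditions (2–5% turnover) in time-dependent assays. Eight inhibitor concentrations were used, and IC50 was obtained by fitting to a dose–response equation.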

[2] = target: T2, M-phase inducer phosphatase 3 (Homo sapiens) (UniProt P30307); assay: Percent inhibition of cell division cycle 25 degree C at 50 uM
T2 sequence (whole entry): T1 sequence (P30307 whole entry)
Method in brief: (§2)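 Single-point screen at 50 μM inhibitor against Cdc25A, Cdc25B or Cdc25C with 50 μM 3-O-methylfluorescein phosphate, product followed at 477 nm in time-dependent assays. Activity was compared with a simultaneous no-inhibitor control, and selected compounds were run in duplicate (average error ±7%).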

[3] = target: T3, M-phase inducer phosphatase 2 (Homo sapiens, UniProt P30305); assay: Eight point inhibitory concentration against Cell division cycle 25B was determined
T3 sequence (P30305 whole entry): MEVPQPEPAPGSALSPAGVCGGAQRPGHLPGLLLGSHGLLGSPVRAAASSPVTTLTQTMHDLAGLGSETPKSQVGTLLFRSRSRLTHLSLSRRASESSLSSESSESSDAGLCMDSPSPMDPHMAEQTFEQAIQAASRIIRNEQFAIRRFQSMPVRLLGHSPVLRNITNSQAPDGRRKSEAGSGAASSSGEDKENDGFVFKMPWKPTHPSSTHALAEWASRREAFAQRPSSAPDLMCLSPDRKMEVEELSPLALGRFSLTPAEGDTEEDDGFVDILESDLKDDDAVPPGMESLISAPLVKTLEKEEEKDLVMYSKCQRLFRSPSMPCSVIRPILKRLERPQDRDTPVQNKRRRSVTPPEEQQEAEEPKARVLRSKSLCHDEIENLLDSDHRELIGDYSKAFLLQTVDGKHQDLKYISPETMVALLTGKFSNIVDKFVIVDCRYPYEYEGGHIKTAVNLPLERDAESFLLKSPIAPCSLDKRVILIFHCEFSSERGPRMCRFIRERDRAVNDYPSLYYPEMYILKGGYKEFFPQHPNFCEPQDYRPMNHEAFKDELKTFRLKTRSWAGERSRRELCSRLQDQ
Method in brief: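 Cdc25B activity read by UV-vis at 477 nm as product formed from 3-O-methylfluorescein phosphate (mFP) at 50 μM (~5 × Km), time-dependent, initial-velocity conditions (2–5% turnover); eight inhibitor concentrations, IC50 fitted to eq 1. Each reaction compared with a simultaneous no-inhibitor control; selected compounds run in duplicate.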

[4] = target: T4, M-phase inducer phosphatase 1 (Homo sapiens, UniProt P30304); assay: Eight point inhibitory concentration against Cell division cycle 25A was determined; method in brief: as §1
T4 sequence (P30304 whole entry): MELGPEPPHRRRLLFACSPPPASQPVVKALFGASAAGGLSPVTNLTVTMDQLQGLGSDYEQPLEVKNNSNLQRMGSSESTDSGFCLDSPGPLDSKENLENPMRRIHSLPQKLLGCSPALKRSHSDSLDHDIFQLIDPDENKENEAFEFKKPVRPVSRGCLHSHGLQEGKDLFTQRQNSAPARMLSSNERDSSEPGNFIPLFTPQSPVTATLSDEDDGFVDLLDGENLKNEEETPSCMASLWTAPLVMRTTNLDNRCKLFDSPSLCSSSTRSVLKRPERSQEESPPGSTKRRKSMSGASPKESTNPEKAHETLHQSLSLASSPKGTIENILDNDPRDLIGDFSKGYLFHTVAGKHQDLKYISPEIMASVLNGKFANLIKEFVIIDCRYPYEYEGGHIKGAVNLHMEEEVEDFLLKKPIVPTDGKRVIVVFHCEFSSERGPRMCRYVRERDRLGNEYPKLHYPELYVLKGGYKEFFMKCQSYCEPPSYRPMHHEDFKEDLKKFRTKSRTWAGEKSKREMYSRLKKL

[5] = target: T5, M-phase inducer phosphatase 2 (Homo sapiens) (UniProt P30305); assay: Percent inhibition of cell division cycle 25B at 50 uM; method in brief: as §2
T5 sequence (whole entry): T3 sequence (P30305 whole entry)

[6] = target: T6, M-phase inducer phosphatase 1 (Homo sapiens) (UniProt P30304); assay: Percent inhibition of cell division cycle 25A at 50 uM; method in brief: as §2
T6 sequence (whole entry): T4 sequence (P30304 whole entry)

Row | SMILES | IC50 [1] [µM] | inhibition [2] [%] | IC50 [3] [µM] | IC50 [4] [µM] | inhibition [5] [%] | inhibition [6] [%]
1 | O=C1C=C(O)C(=O)C(c2c[nH]c3c(Cc4ccccc4)cccc23)=C1O | 15 | 98 | 2.3 | 2.3 | 97 | 100
2 | CCCc1cccc2c(C3=C(O)C(O)=CC(=O)C3=O)c[nH]c12 | > 50 | 79 | 59 | 4.2 | 23 | 72
3 | Cc1ccc2[nH]c(C)c(C3=C(O)C(O)=CC(=O)C3=O)c2c1 | – | 25 | – | – | 20 | 18
4 | O=C1C=C(O)C(=O)C(c2c[nH]c3ccc(F)cc23)=C1O | – | 23 | – | – | 32 | 39
5 | Cc1ccccc1Cc1cccc2c(C3=C(O)C(O)=CC(=O)C3=O)c[nH]c12 | 3.5 | 94 | 1 | 1 | 97 | 100
6 | COc1cccc2c(C3=C(O)C(O)=CC(=O)C3=O)c[nH]c12 | – | 13 | – | – | 15 | 0
7 | O=C1C=C(O)C(=O)C(c2c(-c3ccccc3)[nH]c3ccccc23)=C1O | – | 18 | – | – | 38 | 40
8 | O=C1C=C(O)C(=O)C(c2c[nH]c3cccc(Cl)c23)=C1O | > 50 | 0 | > 50 | 28 | 21 | 22
9 | COc1cccc2[nH]cc(C3=C(O)C(O)=CC(=O)C3=O)c12 | – | 19 | – | – | 21 | 40
10 | O=C1C=C(O)C(=O)C(c2c[nH]c3c2ccc2ccccc23)=C1O | 15 | 75 | 24 | 2.5 | 79 | 99
11 | O=C1C=C(O)C(=O)C(c2c[nH]c3ccc(OCc4ccccc4)cc23)=C1O | – | 26 | – | 5.5 | 50 | 100
12 | Cc1cccc2c(C3=C(O)C(O)=CC(=O)C3=O)c[nH]c12 | – | 1 | – | – | 0 | 0
13 | O=C1/C(=N/CCc2cc(Br)c(O)c(Br)c2)C=C(O)c2cccnc21 | 35 | – | 35 | 15 | – | –
14 | Cc1ccc2c(C3=C(O)C(O)=CC(=O)C3=O)c[nH]c2c1 | – | 28 | – | – | 16 | 66
15 | O=C1C=C(O)C(=O)C(c2c[nH]c3ccc(Cl)cc23)=C1O | – | 45 | – | – | 32 | 59
16 | Cn1cc(C2=C(O)C(O)=CC(=O)C2=O)c2ccccc21 | – | 19 | – | – | 42 | 18
17 | CC1(c2[nH]c3ccccc3c2C2=C(O)C(O)=CC(=O)C2=O)CC1 | – | 0 | – | – | 17 | 0
18 | Cc1[nH]c2c(C)cccc2c1C1=C(O)C(O)=CC(=O)C1=O | – | 0 | – | – | 0 | 0
19 | Cc1[nH]c2ccccc2c1C1=C(O)C(O)=CC(=O)C1=O | – | 5 | – | – | 9 | 24
20 | CCc1[nH]c2ccccc2c1C1=C(O)C(O)=CC(=O)C1=O | – | 14 | – | – | 36 | 15
21 | COc1cc2[nH]cc(C3=C(O)C(O)=CC(=O)C3=O)c2cc1OC | – | 20 | – | – | 19 | 54
22 | O=C1C=C(O)C(=O)C(c2c[nH]c3cc(OCc4ccccc4)ccc23)=C1O | – | 92 | – | – | 97 | 82

Row | SMILES | IC50 [1] [µM] | inhibition [2] [%] | IC50 [3] [µM] | IC50 [4] [µM] | inhibition [5] [%] | inhibition [6] [%]
23 | CC1(c2[nH]c3ccccc3c2C2=C(O)C(O)=CC(=O)C2=O)CCCCC1 | – | 22 | – | – | 11 | 44
24 | O=C1C=C(O)C(=O)C(c2c[nH]c3cccc(OCc4ccccc4)c23)=C1O | – | 2 | – | – | 0 | 48
25 | O=C1C=C(O)C(=O)C(c2c[nH]c3cc4c(cc23)OCO4)=C1O | – | 63 | – | – | 88 | 99
26 | O=C1C=C(O)C(=O)C(c2c[nH]c3cc(F)ccc23)=C1O | – | 48 | – | – | 90 | 97
27 | CC(C)=CCC/C(C)=C/Cc1cccc2c(C3=C(O)C(O)=CC(=O)C3=O)c[nH]c12 | 10 | 96 | – | 1 | 95 | 86
28 | O=C1C=C(O)C(=O)C(c2c[nH]c3cccc(F)c23)=C1O | – | 0 | – | – | 5 | 20
29 | O=C1C=C(O)C(=O)C(c2c[nH]c3c(F)cccc23)=C1O | – | 68 | – | – | 67 | 100
30 | CC(C)(C)c1[nH]c2ccccc2c1C1=C(O)C(O)=CC(=O)C1=O | – | 0 | – | – | 11 | 30
31 | CC(C)c1[nH]c2ccccc2c1C1=C(O)C(O)=CC(=O)C1=O | – | 0 | – | – | 13 | 7
32 | COc1ccc2[nH]cc(C3=C(O)C(O)=CC(=O)C3=O)c2c1 | – | 0 | – | – | 0 | 0
33 | Cc1[nH]c2ccc(Cl)cc2c1C1=C(O)C(O)=CC(=O)C1=O | – | 30 | – | – | 42 | 0
34 | C=CC(C)(C)c1[nH]c2ccccc2c1C1=C(O)C(O)=CC(=O)C1=O | – | 21 | – | – | 0 | 12
35 | Cc1ccc2c(C3=C(O)C(O)=CC(=O)C3=O)c[nH]c2c1C | – | 20 | – | – | 32 | 9
36 | Cc1cccc2[nH]cc(C3=C(O)C(O)=CC(=O)C3=O)c12 | – | 28 | – | – | 9 | 39
37 | O=C1C=C(O)C(=O)C(c2c[nH]c3ccc(Br)cc23)=C1O | – | 26 | – | 5.8 | 55 | 83
38 | COc1ccc2[nH]c(C)c(C3=C(O)C(O)=CC(=O)C3=O)c2c1 | – | 31 | – | – | 0 | 0
39 | O=C1C=C(O)C(=O)C(c2c[nH]c3c(Br)cccc23)=C1O | – | 11 | – | – | 45 | 11
40 | O=C1C=C(O)C(=O)C(c2c[nH]c3cccc(Br)c23)=C1O | – | 54 | – | – | 6 | 51
41 | Cc1ccc2c(C3=C(O)C(O)=CC(=O)C3=O)c(C)[nH]c2c1 | – | 0 | – | – | 16 | 0
42 | O=C1C=C(O)C(=O)C(c2c[nH]c3c(Cl)cccc23)=C1O | – | 54 | – | – | 23 | 0
43 | CC(C)=CCc1c(Cl)ccc2c(C3=C(O)C(O)=CC(=O)C3=O)c[nH]c12 | 11 | – | 7.2 | 4 | – | –
